Assay results from ChEMBL document CHEMBL4266015, “Scaffold Ranking and Positional Scanning Identify Novel Neurite Outgrowth Promoters with Nanomolar Potency” (2018).

Legend:
Assay type in all cases: functional, Hippocampal neurone
[1] = Induction of neurite outgrowth in rat hippocampal neurons assessed as neurite total length at 15.625 ng/ml after 48 hrs relative to control
Procedure, shortened: (§1)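 E18 rat hippocampal neurons were plated on PDL at 1800 cells/well in NbActive4, adhered 2 h, then treated with compound prediluted in medium at 4× final for 48 h. Cells were fixed, stained for βIII-tubulin, imaged and auto-traced. Mean neurite total length is a percentage of DMSO vehicle wells on the same plate. ML-7 was the positive control and plates with Z-factor >0.5 were accepted.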

[2] = Induction of neurite outgrowth in rat hippocampal neurons assessed as neurite total length at 500 ng/ml after 48 hrs relative to control; procedure, shortened: as §1
[3] = Induction of neurite outgrowth in rat hippocampal neurons assessed as neurite total length at 125 ng/ml after 48 hrs relative to control; procedure, shortened: as §1
[4] = Induction of neurite outgrowth in rat hippocampal neurons assessed as neurite total length at 31.25 ng/ml after 48 hrs relative to control; procedure, shortened: as §1
[5] = Induction of neurite outgrowth in rat hippocampal neurons assessed as neurite total length at 250 ng/ml after 48 hrs relative to control; procedure, shortened: as §1
[6] = Induction of neurite outgrowth in rat hippocampal neurons assessed as neurite total length after 48 hrs
Procedure, shortened: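 Dissociated E18 rat hippocampal neurons were seeded on PDL-coated plates at 1800 cells/well in NbActive4 and allowed to adhere 2 h. Compounds were prediluted in medium at 4× final and added, then cells were grown 48 h (2 DIV). Wells were fixed, immunostained for βIII-tubulin and imaged by automated tracing. ED200% and ED300% values were linearly interpolated from dose-response curves of mean neurite total length.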

[7] = Induction of neurite outgrowth in rat hippocampal neurons assessed as neurite total length at 62.5 ng/ml after 48 hrs relative to control; procedure, shortened: as §1

Compound | Activity [1] [%] | Activity [2] [%] | Activity [3] [%] | Activity [4] [%] | Activity [5] [%] | ED200 [6] [nM] | ED300 [6] [nM] | Activity [7] [%]
CC(C)C[C@@H]1CN(CCCC[C@H]2CNC(CCCc3ccccc3)=N2)C(=S)N1CC1CCC(C)CC1 (some centres undefined) | 144.9 | 224.4 | 256.9 | 197 | 240 | 25 | 461 | 246.7
CCC(C)CC1=N[C@@H](CCCCN2C[C@@H](c3ccccc3)N(CCCCC(C)C)C2=S)CN1 (some centres undefined) | 121.4 | 276.3 | 263.7 | 179.4 | 265.8 |  |  | 252.8
CCC(C)CC1=N[C@@H](CCCCN2C[C@@H](C)N(CCCC3CCCCC3)C2=S)CN1 (some centres undefined) | 102.3 | 357.5 | 196.1 | 121.4 | 246.1 |  |  | 142.6
CC(C)CCCCN1C(=S)N(CCCC[C@H]2CNC(CCCCc3ccccc3)=N2)C[C@H]1CC(C)C | 127.4 | 239.9 | 237.1 | 145.3 | 265.6 |  |  | 194.1
CC(C)CCCCN1C(=S)N(CCCC[C@H]2CNC(CC3CCCC3)=N2)C[C@H]1C | 113.8 | 323.7 | 213.9 | 137.9 | 264.8 |  |  | 175.9
S=C1N(CCCC[C@H]2CNC(CCCCc3ccccc3)=N2)C[C@@H](c2ccccc2)N1CCCC1CCCCC1 | 143.7 | 183.5 | 254.2 | 208.9 | 221.8 |  |  | 251.6
CC(C)C[C@@H]1CN(CCCC[C@H]2CNC(C3CCCC3)=N2)C(=S)N1CCC1CCCCC1 | 194.9 | 248.7 | 282.9 | 256.5 | 277.2 | 4 | >543 | 271
CC1CCC(CN2C(=S)N(CCCC[C@H]3CNC(C4CCCC4)=N3)C[C@H]2C)CC1 (some centres undefined) | 94.61 | 322.3 | 230.7 | 128.3 | 257.3 | 130 | 282 | 168.1
S=C1N(CCCC[C@H]2CNC(C3CCCC3)=N2)C[C@@H](c2ccccc2)N1CCC1CCCCC1 | 182.3 | 185.9 | 261.9 | 251.5 | 232.4 | 7 | 91 | 260.5
CCC(C)CC1=N[C@@H](CCCCN2C[C@@H](C)N(CCCCC(C)C)C2=S)CN1 (some centres undefined) | 92.45 | 323.0821 | 169.1 | 115.6 | 209.2 |  |  | 155
CC1CCC(CN2C(=S)N(CCCC[C@H]3CNC(CCCc4ccccc4)=N3)C[C@H]2c2ccccc2)CC1 (some centres undefined) | 184.9 | 221.2261 | 269.1 | 174.3 | 244.7 | 17 | >471 | 237.5
CCC(C)CC1=N[C@@H](CCCCN2C[C@@H](C)N(CCC3CCC(C)CC3)C2=S)CN1 (some centres undefined) | 97.33 | 293.6 | 166.2 | 134.9 | 266.7 |  |  | 150
CC1CCC(CN2C(=S)N(CCCC[C@H]3CNC(C4CCCC4)=N3)C[C@H]2c2ccccc2)CC1 (some centres undefined) | 251 | 229.6 | 286.2 | 271.9 | 270.8 | 2 | >520 | 305.6
CCC(C)CC1=N[C@@H](CCCCN2C[C@@H](CC(C)C)N(CCCCC(C)C)C2=S)CN1 (some centres undefined) | 122.8 | 239.5 | 254 | 179.8 | 258.7 |  |  | 222.6
CC(C)C[C@@H]1CN(CCCC[C@H]2CNC(CCCCc3ccccc3)=N2)C(=S)N1CCCC1CCCCC1 | 114 | 246.8 | 200.8 | 135.5 | 267.3 |  |  | 199.3
CC(C)C[C@@H]1CN(CCCC[C@H]2CNC(C3CCCC3)=N2)C(=S)N1CC1CCC(C)CC1 (some centres undefined) | 169.9 | 263 | 311.6 | 255.4 | 238.5 | 4 | 25 | 253.6
CCC(C)C1=N[C@@H](CCCCN2C[C@@H](c3ccccc3)N(CC3CCC(C)CC3)C2=S)CN1 (some centres undefined) | 190 | 279.8 | 301.9 | 256.2 | 255.9 | 5 | 54 | 296.7
CC(C)CCCCN1C(=S)N(CCCC[C@H]2CNC(CCCCc3ccccc3)=N2)C[C@H]1C | 116.4 | 346.7 | 160.4 | 100.5 | 257.3265 |  |  | 124.2
C[C@@H]1CN(CCCC[C@H]2CNC(CCCCc3ccccc3)=N2)C(=S)N1CCCC1CCCCC1 | 100.8 | 242.7 | 209.7 | 122.1 | 246.6 |  |  | 122
CCC(C)CC1=N[C@@H](CCCCN2C[C@@H](c3ccccc3)N(CCCC3CCCCC3)C2=S)CN1 (some centres undefined) | 139 | 228.1 | 245.5 | 200.8 | 221.9 |  |  | 257.2
CC(C)CCCCN1C(=S)N(CCCC[C@H]2CNC(CC3CCCC3)=N2)C[C@H]1c1ccccc1 | 173.9 | 273 | 249.2 | 234.3 | 277.9 |  |  | 279.6
CCC(C)C1=N[C@@H](CCCCN2C[C@@H](CC(C)C)N(CC3CCC(C)CC3)C2=S)CN1 (some centres undefined) | 131.1 | 264.4 | 268.2 | 216.3 | 236 | 10 | 53 | 253.6
CC(C)CCCCN1C(=S)N(CCCC[C@H]2CNC(CCCCc3ccccc3)=N2)C[C@H]1c1ccccc1 | 113.8 | 225.1 | 259.1 | 170.2 | 253.9 |  |  | 172.4
C[C@@H]1CN(CCCC[C@H]2CNC(CC3CCCC3)=N2)C(=S)N1CCCC1CCCCC1 | 104.7 | 304.4 | 250.7 | 157.6 | 245.7679 |  |  | 188
CC1CCC(CCN2C(=S)N(CCCC[C@H]3CNC(CCCCc4ccccc4)=N3)C[C@H]2C)CC1 (some centres undefined) | 88.36 | 296.9 | 70.33 | 101.9 | 237.6 |  |  | 117.7
CCC(C)CC1=N[C@@H](CCCCN2C[C@@H](CC(C)C)N(CCCC3CCCCC3)C2=S)CN1 (some centres undefined) | 158.9 | 264.0755 | 252.9 | 178.9 | 253.1 |  |  | 261.9
